Results reported in publication PMC4042847 (Journal of the American Chemical Society, 2013).

Columns and labels:
[1] = target: SHV-1 β-lactamase (Klebsiella pneumoniae, UniProt P0AD64); experiment: Steady-state inhibition kinetics with nitrocefin as indicator substrate; assay type: biochemical; details: for kobs react 30min: after a 30 min incubation of 1:90 enzyme:inhibitor ratio; for tn (24h): inhibitor:enzyme ratio decreasing activity by 95% after 24 h incubation
[2] = tested on: ADC-7 β-lactamase; experiment: IC50, turnover number and timed inactivation with nitrocefin; assay type: biochemical
Outline: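 Enzyme in 10 mM phosphate-buffered saline, pH 7.4, read by diode-array spectrophotometry with nitrocefin (Δε482 = 17,400 M−1cm−1) at 100 μM. IC50: initial velocities after 5 min enzyme–inhibitor pre-incubation. tn: 24 h incubation with increasing inhibitor, then residual activity assayed. Timed inactivation: I:E ratio set from tn; steady-state velocities at set time points over 45 min.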

[3] = target: PDC-3 β-lactamase (Pseudomonas aeruginosa, UniProt P24735, T105A); experiment: IC50 and turnover number with nitrocefin; assay type: biochemical
[4] = target: OXA-24 β-lactamase (Acinetobacter baumannii, UniProt Q8RLA6); experiment: IC50 and turnover number with nitrocefin; assay type: biochemical
[5] = Spontaneous hydrolysis followed by UV difference spectroscopy; assay type: physicochemical; details: 3.5 μM in 10 mM PBS, pH 7.4
[6] = tested on: TEM-2 β-lactamase; details: cited from earlier work

Row | Molecule | IC50 higher than clavulanate ([1]; SHV-1) | IC50 higher than tazobactam ([1]; SHV-1) | Ki greater than tazobactam and clavulanate ([1]; SHV-1) | kobs react lower than clavulanate ([1]; SHV-1) | kobs react lower than tazobactam ([1]; SHV-1) | Ki ([1]; SHV-1, Kiapp corrected for nitrocefin affinity (Km = 20 μM)) | IC50 ([1]; SHV-1, NCF 100 μM, 5 min pre-incubation of enzyme with inhibitor) | kobs react 30min ([1]; SHV-1) | tn (24h) ([1]; SHV-1) | inactivation of SHV-1 in timed inactivation ([1]; […] nM SHV-1 with 980 nM DCM-1-10 (I:E = 7:1), within 45 min) | timed inactivation of ADC-7 in words ([2]; 100 nM ADC-7 with 4.5 μM DCM-1-10, I:E of 45:1) | IC50 ([2]; ADC-7) | IC50 in words ([2]; ADC-7) | IC50 [3] | IC50 in words [3] | IC50 [4] | spontaneous rate of hydrolysis [5] | pseudo first order rate constant of spontaneous hydrolysis ([5]; absorbance at 228 nm) | inhibition of TEM-2 β-lactamase in words [6] | KI ([1]; SHV-1, from fit of kobs versus inhibitor concentration)
1 | 7-(tert-butoxycarbonyl)methylidenecephalosporin sulfone [DCM-1-10] | 4 fold | 27 fold | about 166 fold | at least 333 fold | 67 fold | > 20000 nM | 800 ± 100 nM | 0.0006 ± 0.0001 s⁻¹ | 7 | 95% | rapid compared to SHV-1 | 130 ± 10 nM | submicromolar | 740 ± 80 nM | submicromolar | > 100000 nM | 0.0002 µM/s | 3e-05 s⁻¹ | potent and specific inhibition | –
2 | O=C(O)[C@H]1/C(=C/CO)O[C@@H]2CC(=O)N21 [Clavulanate, clavulanic acid, reference compound] | – | – | – | – | – | – | – | > 0.2 s⁻¹ | 40 | – | – | – | – | – | – | – | – | – | – | 2600 ± 300 nM
3 | C[C@]1(Cn2ccnn2)[C@H](C(=O)O)N2C(=O)C[C@H]2S1(=O)=O [Tazobactam, tazobactam, reference compound] | – | – | – | – | – | – | – | 0.040 ± 0.001 s⁻¹ | 5 | – | – | – | – | – | – | – | – | – | – | –
